In PubChem BioAssay:
Active and inactive are the calls of the source.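 Rule for the calls, unless noted: active = inhibition above 20% together with a positive visual image hit; inconclusive = visual image hit but inhibition not above 20%; inactive = no visual image hit.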

Tests used:
[1] = inhibitors of TNFa-induced NFkB p65 translocation, primary screen, imaging, HUVEC, MLSMR starter and 10KST1 sets (AID 438); conditions: HUVEC TNFa-induced p65 nuclear translocation; cell count: measured here: nuclei count (cytotoxicity indicator), at 2.08 µM; inhibition: at 2 µM, stronger effect = higher value, 0% TNFa-plus-vehicle, 100% no-TNFa wells;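 note: compound added about 3h40 before a 20 min TNFalpha stimulation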;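 for inhibition: signal is the nuclear over cytoplasmic p65 intensity ratio per well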
[2] = inhibitors of mutant huntingtin aggregation, primary screen, imaging, exon1htt(103Q)mCFP cells, high-content imaging (AID 483;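 active = visual image review flags a hit and inhibition of aggregation exceeds 20%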;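 note: compound exposure lasted 3 days before fixation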;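 for nuclei count: percent of the per-plate median nuclei count of sample wells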); conditions: exon1htt(103Q)mCFP cell line, aggregate imaging, at 2 µM; inhibition of aggregation: stronger effect = higher value; nuclei count: measured here: cell count, toxicity
[3] = inhibitors of E-selectin induction by TNFa, primary screen, imaging, HUVEC, immunofluorescence, MLSMR starter and 10KST1 sets (AID 487;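 active = visually confirmed hit in the image check and inhibition above 20%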;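 for inhibition: signal is fraction of cell area covered by stained E-selectin grains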;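 for nuclei count: 100% = median nuclei count of all wells on the same plate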); conditions: HUVEC TNFalpha-induced E-selectin immunofluorescence imaging, at 2 µM; inhibition: stronger effect = higher value; nuclei count: measured here: cell number, toxicity
[4] = target: Voltage-gated potassium channel subunit beta-2 (Rattus norvegicus) (UniProt P62483); assay: KvBeta enzyme negative modulators, primary screen, biochemical, NADPH fluorescence (AID 622;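 active = fluorescence slope higher than the sample average by over 3 SD, cut at about -0.22 in these data, passing the limit was not always enough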;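 note: slope of raw intensity against log time taken from 70 to 1610 s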); conditions: recombinant KvBeta, 4-cyanobenzaldehyde reduction, at 10 µM, stronger effect = higher value
Voltage-gated potassium channel subunit beta-2 (Rattus norvegicus), sequence (P62483 whole entry, looked up): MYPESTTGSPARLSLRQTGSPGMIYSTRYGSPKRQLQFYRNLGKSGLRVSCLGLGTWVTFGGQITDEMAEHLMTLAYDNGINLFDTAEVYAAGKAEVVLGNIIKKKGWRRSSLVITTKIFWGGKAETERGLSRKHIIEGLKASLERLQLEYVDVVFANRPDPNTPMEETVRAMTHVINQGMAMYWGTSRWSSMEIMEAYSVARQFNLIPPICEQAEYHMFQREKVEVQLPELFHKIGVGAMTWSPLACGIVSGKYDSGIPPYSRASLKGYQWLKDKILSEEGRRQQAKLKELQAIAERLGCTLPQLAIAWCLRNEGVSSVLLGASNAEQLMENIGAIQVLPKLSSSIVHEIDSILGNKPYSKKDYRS

[5] = target: Voltage-gated potassium channel subunit beta-2 (Rattus norvegicus) (UniProt P62483); assay: KvBeta positive modulators, primary screen, biochemical, NADPH fluorescence (AID 623;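 active = NADPH fluorescence slope more negative than the mean of all samples by about 3 SD, 99.7% confidence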;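 note: fluorescence intensity change per second fitted from 20 to 320 s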); conditions: Recombinant KvBeta, NADPH fluorescence decrease slope, 10 min; at 10 µM; stronger effect = lower value
[6] = target: Muscarinic acetylcholine receptor M4 (Homo sapiens) (UniProt P08173); assay: compounds altering M4/GIRK thallium flux, either direction, primary screen, M4 allosteric agonist project, cell-based, HEK293 M4/GIRK, BTC-AM (AID 625;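 active = fluorescence slope after compound addition differing from the mean of all tested samples at 99.7% confidence, mostly higher but some lower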;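 note: thallium influx through GIRK channels coupled to M4 in HEK293 cells with BTC-AM dye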); conditions: at 10 µM, actives lie on both sides
Muscarinic acetylcholine receptor M4 (Homo sapiens), sequence (P08173 whole entry, looked up): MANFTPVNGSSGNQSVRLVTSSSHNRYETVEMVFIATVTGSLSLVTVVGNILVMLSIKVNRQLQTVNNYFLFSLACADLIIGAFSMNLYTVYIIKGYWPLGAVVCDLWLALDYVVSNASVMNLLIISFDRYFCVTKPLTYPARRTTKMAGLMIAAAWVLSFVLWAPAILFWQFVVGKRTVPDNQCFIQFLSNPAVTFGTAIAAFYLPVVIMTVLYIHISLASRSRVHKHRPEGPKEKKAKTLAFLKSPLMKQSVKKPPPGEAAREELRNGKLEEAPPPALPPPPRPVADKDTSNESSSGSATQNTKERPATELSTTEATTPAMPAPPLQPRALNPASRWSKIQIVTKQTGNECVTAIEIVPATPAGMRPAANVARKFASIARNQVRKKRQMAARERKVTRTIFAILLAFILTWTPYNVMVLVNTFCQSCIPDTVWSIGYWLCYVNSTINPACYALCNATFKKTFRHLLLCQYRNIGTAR
How it was run: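 Material: HEK293 cells with M4 receptor and GIRK channels; Times: cells overnight at 37 °C, BTC-AM loading 1 h, reads 2 min total; Technique: kinetic BTC-AM fluorescence sampled at 1 Hz, 10 s pre-addition baseline; Read-out basis: slope over 15–24 s of trace normalized to starting intensity; Controls: carbachol positive, DMSO negative.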

[7] = inhibitors of Sendai virus-induced IRF3 signaling, primary screen, TLR/RLR signaling modifier project, cell-based, Sendai virus stimulus, luciferase, 10K MLSCN set (AID 602276;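 active = inhibition at or above 50% at 10 µM; inactive = inhibition below 50%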;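 note: firefly luciferase from ISG56 promoter only with Renilla not read in this screen; 0% = Sendai virus plus DMSO and 100% = medium plus DMSO without virus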); conditions: HEK293 RL24 IRF3 luciferase reporter, at 10 µM, stronger effect = higher value
[8] = inhibitors of poly I:C-induced TLR3 signaling, primary screen, cell-based, poly I:C stimulus, luciferase, 10K MLSCN set (AID 602277;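 active = inhibition of the reporter signal at or above 50%; inactive = inhibition below 50%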); conditions: HEK293-TLR3 RL24 IRF3 luciferase reporter, at 10 µM, stronger effect = higher value

Row | SMILES | cell count [1] | inhibition [1] | inhibition of aggregation [2] | nuclei count [2] [%] | inhibition [3] | nuclei count [3] [%] | fluorescence slope [4] | NADPH fluorescence slope [5] | fluorescence slope [6] | inhibition [7] | inhibition [8]
1 | COC(=O)COc1ccc(S(=O)(=O)NCCC2=CCCCC2)cc1 | 515 | -0.5% (inactive) | 29% (inactive) | 79.1 | -31.4% (inactive) | 107 | -0.544 (inactive) | -2.1e-05 (inactive) | 0.00377 (inactive) | 15.8% (inactive) | 20.7% (inactive)
2 | CCCn1c(=O)c2ccccc2n2c(SCc3cc(=O)n4ccsc4n3)nnc12 | 556 | -10.8% (inactive) | -7% (inactive) | 90.4 | -8.3% (inactive) | 136 | -0.479 (inactive) | 1.9e-05 (inactive) | 0.00554 (inactive) | 1.22% (inactive) | 12% (inactive)
3 | COCc1[nH]nc2c1C(C1C=CCCC1)C(C#N)=C(N)O2 (stereo not drawn) | 463 | 5.7% (inactive) | -1.8% (inactive) | 110 | -76.2% (inactive) | 120 | -0.464 (inactive) | -6.2e-05 (inactive) | 0.00521 (inactive) | 16.7% (inactive) | 31.6% (inactive)
4 | CCC(=O)c1ccc(OCC(=O)N2CCc3cc(OC)c(OC)cc3C2)cc1 | 369 | 10.8% (inactive) | 17.3% (inactive) | 91.3 | 25.9% (inactive) | 99.5 | -0.577 (inactive) | -4.3e-05 (inactive) | 0.00901 (inactive) | 3.27% (inactive) | 12.3% (inactive)
5 | CCN(CC)S(=O)(=O)N1CCC(C(=O)NCC2COc3ccccc3O2)CC1 (stereo not drawn) | 616 | 17% (inactive) | -12.4% (inactive) | 88.5 | -27.8% (inactive) | 115 | -0.494 (inactive) | 2.9e-05 (inactive) | 0.00755 (inactive) | -4.12% (inactive) | 1.83% (inactive)
6 | O=C1CSC(c2cn(-c3ccccc3)nc2-c2cccs2)N1CC1CCCO1 (stereo not drawn) | 453 | -2.6% (inactive) | 10.2% (inactive) | 101 | -83.2% (inactive) | 117 | -0.534 (inactive) | -3e-05 (inactive) | 0.00528 (inactive) | 18.7% (inactive) | 26.5% (inactive)
7 | Cc1ccccc1NC(=O)N1C2CCCC1CC(NC(=O)C1CC1)C2 (stereo not drawn) | 747 | -16.7% (inactive) | -5.1% (inactive) | 107 | 64.2% (inactive) | 94.5 | -0.361 (inactive) | 8.6e-05 (inactive) | 0.00599 (inactive) | 16.2% (inactive) | 16.2% (inactive)
8 | CCOC(=O)C1=C(C)Nc2ncnn2C1c1cc(OC)ccc1OC (stereo not drawn) | 465 | 4.5% (inactive) | -7.4% (inactive) | 97.1 | -356% (inactive) | 126 | -0.236 (inactive) | -2.1e-05 (inactive) | 0.00778 (inactive) | 16.3% (inactive) | 1.62% (inactive)
9 | Cc1ccc(NC(=O)c2oc3ccc(S(=O)(=O)N4CCOCC4)cc3c2C)cc1C | 357 | -20.4% (inactive) | -20.5% (inactive) | 109 | -98.4% (inactive) | 133 | -0.278 (inactive) | 2.2e-05 (inactive) | 0.00768 (inactive) | 11% (inactive) | 13.9% (inactive)
10 | O=C(NCCN1CCOCC1)c1ccc2c(c1)N(Cc1ccccc1)C(=O)CS2 | 773 | -9.5% (inactive) | -8.5% (inactive) | 102 | 20.7% (inactive) | 105 | -0.564 (inactive) | 2e-05 (inactive) | 0.00419 (inactive) | -1.65% (inactive) | 8.57% (inactive)
11 | CC(=O)Nc1nc(C)c(-c2csc(Nc3ccc(O)cc3)n2)s1 | 547 | 1.5% (inactive) | 33.1% (inactive) | 99.7 | -154% (inactive) | 164 | -0.556 (inactive) | -2.7e-05 (inactive) | 0.00314 (inactive) | 20.1% (inactive) | 9.01% (inactive)
12 | CN(Cc1nc(-c2ccncc2)no1)S(=O)(=O)c1ccc(Br)cc1 | 492 | -9.3% (inactive) | -5.7% (inactive) | 108 | -56.8% (inactive) | 194 | -0.589 (inactive) | -3.3e-05 (inactive) | 0.01 (inactive) | 4.91% (inactive) | -6.05% (inactive)
13 | O=C(c1cnsn1)N1CCN(c2ccccn2)CC1 | 277 | 9.3% (inactive) | 4% (inactive) | 82.9 | 1.4% (inactive) | 95.4 | -0.45 (inactive) | -2.9e-05 (inactive) | 0.00527 (inactive) | 4.49% (inactive) | -0.785% (inactive)
14 | COc1cccc(CN(C)CC(=O)NC(=O)NCc2ccco2)c1 | 608 | 2.7% (inactive) | -3.5% (inactive) | 101 | -58.6% (inactive) | 180 | -0.49 (inactive) | 2.9e-05 (inactive) | 0.00617 (inactive) | -13.4% (inactive) | -18.8% (inactive)
15 | Cc1ccc(NC2c3ncccc3C(=O)N2C2CCCCC2)cc1C (stereo not drawn) | 465 | 0.7% (inactive) | -11.9% (inactive) | 119 | -28% (inactive) | 102 | -0.276 (inactive) | -8.5e-06 (inactive) | 0.00562 (inactive) | 1.86% (inactive) | 7.53% (inactive)
16 | CC(C)(C)C(=O)N=C1SC2CS(=O)(=O)CC2N1c1ccc2c(c1)OCO2 (stereo not drawn) | 454 | 5.8% (inactive) | 2% (inactive) | 96.6 | 6.6% (inactive) | 132 | -0.546 (inactive) | -4.1e-05 (inactive) | 0.0052 (inactive) | -0.393% (inactive) | 7.75% (inactive)
17 | COc1ccc(S(=O)(=O)NCc2ccco2)cc1-c1nnc2c3ccccc3c(C)nn12 | 723 | -2.2% (inactive) | -27% (inactive) | 101 | -77.8% (inactive) | 106 | -0.444 (inactive) | -2.6e-05 (inactive) | 0.00549 (inactive) | 12.3% (inactive) | 11.8% (inactive)
18 | Cc1nc(N2CCOCC2)[nH]c(=O)c1CCC(C)C | 417 | -3.4% (inactive) | 6.3% (inactive) | 107 | 28.7% (inactive) | 57.6 | -0.4 (inactive) | 2.6e-05 (inactive) | 0.0057 (inactive) | 15.6% (inactive) | 21.2% (inactive)
19 | COC(=O)c1cccc(S(=O)(=O)N2CCN(c3nc4ccccc4s3)CC2)c1 | 299 | -5% (inactive) | 6.2% (inactive) | 96.3 | -24.1% (inactive) | 80.7 | -0.539 (inactive) | 1.2e-05 (inactive) | 0.00622 (inactive) | 1.3% (inactive) | 8.61% (inactive)
20 | CN(C)Cc1c(O)ccc2oc(Cc3ccccc3)cc12 | 676 | -9.1% (inactive) | 14.8% (inactive) | 65.8 | -12.9% (inactive) | 104 | -0.533 (inactive) | -6.9e-06 (inactive) | 0.00447 (inactive) | 22.6% (inactive) | 22.2% (inactive)
21 | O=c1oc2ccccc2n1CCn1c2ccccc2c2nc3ccccc3nc21 | 714 | -7.8% (inactive) | -10.6% (inactive) | 103 | -9.3% (inactive) | 109 | -0.273 (inactive) | -1.3e-05 (inactive) | 0.00487 (inactive) | -5.18% (inactive) | 9.99% (inactive)
22 | O=C(NCCN1CCCC1)C1COc2ccccc2O1 (stereo not drawn) | 511 | -0.5% (inactive) | -4.3% (inactive) | 73.8 | -28.7% (inactive) | 100 | -0.587 (inactive) | -3.1e-05 (inactive) | 0.0064 (inactive) | 1.21% (inactive) | 11.8% (inactive)
23 | O=C(O)CCCC(=O)Nc1ccc(Br)cc1C(=O)O | 398 | 3.8% (inactive) | -5.6% (inactive) | 108 | 12.5% (inactive) | 103 | -0.57 (inactive) | 2.4e-05 (inactive) | 0.00576 (inactive) | 16.9% (inactive) | 20.6% (inactive)
24 | CCNc1nc(N2CCCCC2)nc(-n2nnc(C(=O)OCC)c2C)n1 | 550 | -5.3% (inactive) | 1.6% (inactive) | 92.5 | 27.7% (inactive) | 66.8 | -0.613 (inactive) | -6.3e-05 (inactive) | 0.00368 (inactive) | -2.26% (inactive) | 4.91% (inactive)
25 | CC(=O)Nc1ccc(S(=O)(=O)N2CCN(Cc3ccncc3)CC2)cc1 | 679 | -5.8% (inactive) | -14% (inactive) | 123 | -26.1% (inactive) | 126 | -0.451 (inactive) | -3.2e-05 (inactive) | 0.00451 (inactive) | 18.9% (inactive) | 16.4% (inactive)
26 | Cn1c(=O)c2c(nc(SCc3nn[nH]n3)n2Cc2ccccc2F)n(C)c1=O | 481 | -9.5% (inactive) | 13.9% (inactive) | 81.9 | -5.3% (inactive) | 96.9 | -0.535 (inactive) | 4.4e-06 (inactive) | 0.00622 (inactive) | 15% (inactive) | 17.9% (inactive)
27 | CCOC(=O)c1sc(C)c2c1NC(C)(c1cccs1)NC2=O (stereo not drawn) | 674 | -2% (inactive) | -5.5% (inactive) | 104 | -10.7% (inactive) | 101 | -0.49 (inactive) | 1.8e-05 (inactive) | 0.00453 (inactive) | 5.21% (inactive) | 10.9% (inactive)
28 | COc1ccc(N(CC(=O)N2c3ccccc3CC2C)S(=O)(=O)c2c(C)noc2C)cc1 (stereo not drawn) | 539 | -5.8% (inactive) | -18.3% (inactive) | 118 | -62.5% (inactive) | 116 | -0.395 (inactive) | 9.4e-05 (inactive) | 0.00594 (inactive) | 14.5% (inactive) | 30.9% (inactive)
